In ChEMBL document CHEMBL3751716, “Identification of 5-Methoxyflavone as a Novel DNA Polymerase-Beta Inhibitor and Neuroprotective Agent against Beta-Amyloid Toxicity” (J Nat Prod, 2015):
Calls of active or inactive are those of the source. No cut-off for these calls is given here.

How the values were obtained:
[1] = Cytotoxicity against mouse 88TAg fibroblasts assessed as compound level causing reduction of cell viability incubated for 2 hrs by MTT assay
Outline: (§1)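 Mouse embryonic fibroblasts, 92TAg (wild type) or 88TAg (pol-β null), were seeded 5 × 10^3/well and serum-deprived at treatment. Compound (5-60 μM) was given 2 h, then a 2 h MMS pulse (500 μM for 92TAg, 250 μM for 88TAg). After washout, compound was re-added and viability read 24 h from start by MTT (0.9 mg/mL, 2 h, 37 °C; DMSO lysis; A570). Means ± SEM, 3-9 determinations.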

[2] = test system: DNA polymerase beta (Mus musculus); assay: Inhibition of DNA polymerase-beta in mouse wild-type 92TAg cells assessed as increase in MMS toxicity at 1 to 60 uM incubated for 2 hrs prior to MMS challenge for 2 hrs followed by post wash compound addition measured after 24 hrs by MTT assay
[3] = Cytotoxicity against Sprague-Dawley rat cortical neurons at 50 uM by MTT assay; conditions: cortical neurone
[4] = molecular target: DNA polymerase beta (Homo sapiens) (UniProt P06746); conditions: 50 uM
[5] = Cytotoxicity against mouse 88TAg fibroblasts assessed as reduction of cell viability at 60 uM incubated for 2 hrs by MTT assay; outline: as §1
[6] = species: Mus musculus; assay: Effect on cell cycle distribution in against mouse 92TAg cells assessed as cell accumulation at S-phase at 8 ug/ml incubated for 15 hrs by propidium iodide staining based cytofluorimetric analysis; format: functional
Outline: (§2)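 Mouse embryonic fibroblasts (wild-type 92TAg; pol-β-null 88TAg) grown in DMEM with 10% FBS at 37 °C and 5% CO2. Synchronized in 0.2% FBS medium for 72 h, then returned to 10% FBS medium with compound for 15 h. Cell-cycle phase percentages scored by cytofluorimetry of propidium iodide-labeled cells. Experiments run at least in triplicate, one-way ANOVA.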

[7] = species: Mus musculus; assay: Effect on cell cycle distribution in against polymerase-beta knock out mouse 88TAg cells assessed as cell accumulation at S-phase at 8 ug/ml incubated for 15 hrs by propidium iodide staining based cytofluorimetric analysis; format: functional; outline: as §2

## CC1(C)NCCC12C(=O)N(Cc1ccccc1)c1ccccc12 (stereo unspecified)
[1]
  Activity: Non-toxic
[2]
  inhibition: inactive

## CC1(C)CC[C@]2(C(=O)O)CC[C@]3(C)C(=CC[C@@H]4[C@@]5(C)CC[C@H](O)C(C)(C)[C@@H]5CC[C@]43C)[C@@H]2C1 [OLEANOLIC_ACID]
[3]
  Activity: Toxic
[4]
  inhibition: Active

## O=c1cc(-c2ccccc2O)oc2c1ccc1ccccc12
[1]
  Activity: 10 µM
[5]
  Activity: <= 90%

## Cc1ccccc1Nc1nc2ccc([N+](=O)[O-])cc2nc1Nc1ccccc1C
[1]
  Activity: <= 90%

## C[C@@]1(CO)[C@H](O)CC[C@@]2(C)[C@H]1CC[C@H]1C[C@@H]3C[C@@]12CC[C@]3(O)CO
[6]
  Activity: Active
[7]
  Activity: Active

## c1ccc2c(c1)c1ccccc1n2Cn1c2ccccc2c2ccccc21
[1]
  Activity: <= 90%

## C[C@H](C(=O)O)c1cccc(C(=O)c2ccccc2)c1 [DEXKETOPROFEN]
[1]
  Activity: Non-toxic
